Values joined by “and” are separate entries in the source; they are usually repeats but may differ in a detail not shown here. Equal values may be shown once.

The record followed here is ChEMBL document CHEMBL1145840, “Identification of (3R)-7-hydroxy-N-((1S)-1-[[(3R,4R)-4-(3-hydroxyphenyl)- 3,4-dimethyl-1-piperidinyl]methyl]-2-methylpropyl)-1,2,3,4-tetrahydro- 3-isoquinolinecarboxamide as a novel potent and selective opioid kappa receptor antagonist” (J Med Chem, 2003).

In assay [1] the target is Mu-type opioid receptor (Rattus norvegicus, UniProt P33535). The assay can be described thus: Inhibition of [3H]DAMGO binding to Opioid receptor mu 1 of rat brain tissue. The essentials: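 Rat brain membranes prepared daily, labelled with [3H]DAMGO. Incubation 2 h at 25 °C in 50 mM Tris-HCl pH 7.4 with protease inhibitor cocktail. Nonspecific binding was taken with 20 µM levallorphan. Radioligand was displaced by 8-10 drug concentrations. IC50 was converted to Ki by IC50/(1+[L]/Kd), from two pooled experiments.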

For assay [2], the target named is Kappa-type opioid receptor (Cavia porcellus) (UniProt P41144). The assay can be described thus: Inhibition of U69,593 antagonistic activity in [35S]GTP-gamma-S, assay against guinea pig Opioid receptor kappa 1. It is filed as functional. The essentials:
(§1)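 Agonist-stimulated binding was run with varying drug concentrations, 3 h at 25 °C, then filtration and scintillation counting. Nonspecific binding was taken with 10 µM GTPγS. Three experiments were pooled and fit by nonlinear least squares to give Ke.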

Assay [3] concerns the target Delta-type opioid receptor (Rattus norvegicus, UniProt P33533). As to the kind of experiment: Inhibition of [3H]-DADLE binding to Opioid receptor delta 1 of rat brain tissue. The essentials:
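Rat brain membranes prepared daily, labelled with 2 nM [3H]DADLE. Incubation 2 h at 25 °C in 50 mM Tris-HCl pH 7.4 with 100 mM choline chloride, 3 mM MnCl2, 100 nM DAMGO to block mu sites, and protease inhibitors. Nonspecific binding was taken with 20 µM levallorphan. Radioligand was displaced by 8-10 drug concentrations. Ki came from IC50 via Cheng–Prusoff, from two pooled experiments.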

Assay [4] addresses Mu-type opioid receptor (Cavia porcellus) (UniProt P97266). The assay can be described thus: Antagonistic activity against DAMGO and guinea pig caudate Opioid receptor mu 1 in [35S]GTP-gamma-S, assay. It is filed as functional. The essentials: as §1
For orientation: GTPγS resists hydrolysis and so accumulates on activated G proteins.

In assay [5] the target is Kappa-type opioid receptor (Cavia porcellus, UniProt P41144). As to the kind of experiment: Inhibition of [3H]U-69593 binding to Opioid receptor kappa 1 of guinea pig brain. The method in brief: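 Guinea pig brain membranes prepared daily, labelled with 2 nM [3H]U69,593. Incubation 2 h at 25 °C in 50 mM Tris-HCl pH 7.4 with 1 µg/mL captopril and protease inhibitors. Nonspecific binding was taken with 1 µM U69,593. Radioligand was displaced by 8-10 drug concentrations. Ki came from IC50 via IC50/(1+[L]/Kd), from two pooled experiments.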

Assay [6] deals with T1, Kappa-type opioid receptor (Homo sapiens, UniProt P41145). The assay can be described thus: Binding affinity towards human cloned Opioid receptor kappa 1 using [3H]U-69593.
Assay [7] concerns the target T2, Mu-type opioid receptor (Homo sapiens, UniProt P35372). As to the kind of experiment: Antagonistic activity against human cloned Opioid receptor mu 1 using DAMGO in [35S]GTP-gamma-S, assay. It counts as functional.
Assay [8] deals with T3, Delta-type opioid receptor (Homo sapiens, UniProt P41143). The assay can be described thus: Binding affinity towards human cloned Opioid receptor delta 1 using [3H]Cl-DPDPE.
The target of assay [9] is T2, Mu-type opioid receptor. As to the kind of experiment: Binding affinity towards human cloned Opioid receptor mu 1 using [3H]DAMGO.
The target of assay [10] is T1, Kappa-type opioid receptor. As to the kind of experiment: Antagonistic activity against human cloned Opioid receptor kappa 1 using U69,593 in [35S]GTP-gamma-S, assay. It counts as functional.
Assay [11] addresses T3, Delta-type opioid receptor. As to the kind of experiment: (§2) Antagonistic activity against human cloned Opioid receptor delta 1 using DPDPE in [35S]GTP-gamma-S, assay. It counts as functional.
Assay [12] addresses Opioid receptors; mu & kappa (Homo sapiens) (UniProt P41145+P35372). As to the kind of experiment: Selectivity ratio of mu and kappa opioid receptor. It counts as protein assay.
In assay [13] the target is Opioid receptors; delta & kappa (Homo sapiens) (UniProt P41145+P41143). The assay can be described thus: Selectivity ratio of delta and kappa opioid receptor. It counts as protein assay.
Assay [14] concerns the target T1, Kappa-type opioid receptor. The assay can be described thus: Antagonistic activity against human cloned kOpioid receptor kappa 1 using U69,593 in [35S]GTP-gamma-S, assay. It is filed as functional. Particulars: read-out: pA2 (converted). The essentials: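 Membranes from CHO cells transfected with cloned human κ opioid receptor. Antagonism is measured as inhibition of U69,593-stimulated [35S]GTPγS binding and expressed as a Ke value.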

Assay [15] has as its target T2, Mu-type opioid receptor. The assay can be described thus: Antagonistic activity against human cloned Opioid receptor mu 1 using DPDPE in [35S]GTP-gamma-S, assay. It counts as functional. Particulars: read-out: pA2 (converted).
The target in assay [16] is T3, Delta-type opioid receptor. The description is as §2. It counts as functional. Particulars: read-out: pA2 (converted).
For assay [17], the target named is T2, Mu-type opioid receptor.

Opioid receptors; delta & kappa (Homo sapiens), sequence (P41143 whole entry, looked up): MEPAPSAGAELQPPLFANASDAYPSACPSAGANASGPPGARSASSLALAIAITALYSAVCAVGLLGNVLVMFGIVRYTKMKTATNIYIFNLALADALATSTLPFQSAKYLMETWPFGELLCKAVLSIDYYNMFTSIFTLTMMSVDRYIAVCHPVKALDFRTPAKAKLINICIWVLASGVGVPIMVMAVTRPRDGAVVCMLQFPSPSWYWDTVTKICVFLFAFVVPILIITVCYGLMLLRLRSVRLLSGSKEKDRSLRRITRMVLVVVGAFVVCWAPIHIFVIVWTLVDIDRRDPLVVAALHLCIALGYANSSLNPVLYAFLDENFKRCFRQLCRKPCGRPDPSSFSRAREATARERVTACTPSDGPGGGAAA
Opioid receptors; delta & kappa (Homo sapiens), sequence (P41145 whole entry, looked up): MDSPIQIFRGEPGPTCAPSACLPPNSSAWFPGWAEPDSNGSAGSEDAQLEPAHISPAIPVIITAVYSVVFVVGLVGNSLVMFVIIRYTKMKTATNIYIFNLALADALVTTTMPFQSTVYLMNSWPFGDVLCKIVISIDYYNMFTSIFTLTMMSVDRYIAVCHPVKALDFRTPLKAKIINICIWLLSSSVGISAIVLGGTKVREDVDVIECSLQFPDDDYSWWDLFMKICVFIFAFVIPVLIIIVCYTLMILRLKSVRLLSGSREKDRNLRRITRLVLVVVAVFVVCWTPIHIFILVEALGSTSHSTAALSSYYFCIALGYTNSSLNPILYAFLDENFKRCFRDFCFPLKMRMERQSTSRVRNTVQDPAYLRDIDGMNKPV
T3 sequence (P41143 whole entry): as the sequence (P41143 whole entry, looked up) above
Mu-type opioid receptor (Cavia porcellus), sequence (P97266 whole entry): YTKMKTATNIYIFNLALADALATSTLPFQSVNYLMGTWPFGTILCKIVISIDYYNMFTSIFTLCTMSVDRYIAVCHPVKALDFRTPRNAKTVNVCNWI
Kappa-type opioid receptor (Cavia porcellus, UniProt P41144), sequence (P41144 whole entry): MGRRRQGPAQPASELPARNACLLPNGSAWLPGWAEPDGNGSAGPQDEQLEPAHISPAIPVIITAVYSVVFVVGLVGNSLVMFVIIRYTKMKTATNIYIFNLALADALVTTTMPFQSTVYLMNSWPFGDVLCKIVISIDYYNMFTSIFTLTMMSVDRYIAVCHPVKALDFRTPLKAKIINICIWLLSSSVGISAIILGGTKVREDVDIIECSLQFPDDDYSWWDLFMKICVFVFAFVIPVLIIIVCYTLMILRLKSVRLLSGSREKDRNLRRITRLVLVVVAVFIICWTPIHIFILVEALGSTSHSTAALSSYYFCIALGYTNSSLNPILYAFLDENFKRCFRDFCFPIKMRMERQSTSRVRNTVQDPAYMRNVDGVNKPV
Kappa-type opioid receptor (Cavia porcellus), sequence (P41144 whole entry): as above
T2 sequence (P35372 whole entry): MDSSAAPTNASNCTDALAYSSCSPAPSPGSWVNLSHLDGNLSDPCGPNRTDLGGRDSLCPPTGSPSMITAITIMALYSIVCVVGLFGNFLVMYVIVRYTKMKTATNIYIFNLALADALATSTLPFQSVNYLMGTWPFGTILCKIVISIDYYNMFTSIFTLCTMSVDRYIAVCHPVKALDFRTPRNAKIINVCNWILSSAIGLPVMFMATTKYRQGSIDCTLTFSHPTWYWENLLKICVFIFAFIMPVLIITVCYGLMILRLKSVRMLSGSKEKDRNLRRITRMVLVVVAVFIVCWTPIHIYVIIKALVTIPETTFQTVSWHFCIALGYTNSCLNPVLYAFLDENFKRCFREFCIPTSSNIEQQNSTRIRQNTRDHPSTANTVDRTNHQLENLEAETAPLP
T1 sequence (P41145 whole entry): as the sequence (P41145 whole entry, looked up) above
Mu-type opioid receptor (Rattus norvegicus, UniProt P33535), sequence (P33535 whole entry): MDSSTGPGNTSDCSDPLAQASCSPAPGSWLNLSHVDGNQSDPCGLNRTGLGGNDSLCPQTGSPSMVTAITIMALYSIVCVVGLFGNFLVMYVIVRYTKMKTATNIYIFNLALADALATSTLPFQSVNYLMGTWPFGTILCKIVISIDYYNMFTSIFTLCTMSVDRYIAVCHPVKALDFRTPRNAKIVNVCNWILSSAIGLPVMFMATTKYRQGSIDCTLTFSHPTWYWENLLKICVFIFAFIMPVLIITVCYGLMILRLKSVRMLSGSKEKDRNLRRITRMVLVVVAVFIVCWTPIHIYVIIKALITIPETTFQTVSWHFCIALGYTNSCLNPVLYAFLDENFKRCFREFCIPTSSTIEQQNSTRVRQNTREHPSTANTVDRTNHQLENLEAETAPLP
Delta-type opioid receptor (Rattus norvegicus, UniProt P33533), sequence (P33533 whole entry): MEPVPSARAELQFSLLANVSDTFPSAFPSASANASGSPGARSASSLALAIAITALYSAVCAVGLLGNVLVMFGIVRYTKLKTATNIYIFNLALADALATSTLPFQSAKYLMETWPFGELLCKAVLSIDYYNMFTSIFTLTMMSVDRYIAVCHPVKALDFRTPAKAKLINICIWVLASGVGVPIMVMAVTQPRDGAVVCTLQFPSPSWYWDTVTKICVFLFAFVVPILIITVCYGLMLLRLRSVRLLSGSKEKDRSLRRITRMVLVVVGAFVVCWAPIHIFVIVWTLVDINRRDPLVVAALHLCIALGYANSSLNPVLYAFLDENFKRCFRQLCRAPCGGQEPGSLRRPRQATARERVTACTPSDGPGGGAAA
Opioid receptors; mu & kappa (Homo sapiens), sequence (P35372 whole entry, looked up): as the sequence (P35372 whole entry) above
Opioid receptors; mu & kappa (Homo sapiens), sequence (P41145 whole entry, looked up): as the sequence (P41145 whole entry, looked up) above

Consider `CC(C)[C@@H](CN1CC[C@](C)(c2cccc(O)c2)[C@H](C)C1)NC(=O)[C@H]1Cc2ccc(O)cc2CN1`, for which the values for the inhibition constant Ki (on Mu-type opioid receptor [1]; in [3]; in assay [5]) were 138 nM, 144 nM and 17.5 nM, respectively. Moreover, the Ke was 16.7 nM in assay [2] and 178 nM in assay [4].
Take `CC(C)[C@@H](CN1CC[C@@](C)(c2cccc(O)c2)[C@@H](C)C1)NC(=O)[C@@H](N)Cc1ccc(O)cc1` (stereo in doubt; form 1) [listing 1 of 2 here]: the figures for the Ki (on Mu-type opioid receptor [1]; in assay [3]; in assay [5]) were 208 nM, above 5050 nM and 20.4 nM, respectively.
For the compound `CC(C)[C@@H](CN1CC[C@@](C)(c2cccc(O)c2)[C@@H](C)C1)NC(=O)[C@H]1Cc2ccccc2CN1`, the Ki is 775 nM at Mu-type opioid receptor [1]; above 4900 nM in [3]; 2.18 nM in assay [6]; 1090 nM in [8]; 33.1 nM at Mu-type opioid receptor [9]; 2.1 nM in assay [5]. The results for the Ke (on Mu-type opioid receptor [7]; in assay [10]) were 8.38 nM and 2.95 nM, respectively.
`CC(C)[C@@H](CN1CC[C@@](C)(c2cccc(O)c2)[C@@H](C)C1)NC(=O)[C@H]1Cc2ccc(O)cc2CN1C(=O)CN(C)C`: the Ki was 164 nM on Mu-type opioid receptor [1]; above 3400 nM in assay [3]; 16.2 nM in [6]; 175 nM in [8]; 13.2 nM at Mu-type opioid receptor [9]; 15.5 nM in assay [5]. For the same compound, the Ke was 0.16 nM in [2]; 21.2 nM at Mu-type opioid receptor [7]; 299 nM in [11]; 29 nM in [4]; 1.1 nM in assay [10].
With `N=C(N)Nc1ccc2[nH]c3c(c2c1)C[C@@]1(O)[C@H]2Cc4ccc(O)c5c4[C@@]1(CCN2CC1CC1)[C@H]3O5` [GUANIDINONALTRINDOLE], the Ki on Mu-type opioid receptor [1] turned out to be 36.9 nM; in assay [3], 70 nM; in assay [5], 0.18 nM. Also, the Mu/kappa ratio in assay [12] worked out at 206. In assay [13], the Delta/kappa is 389. The Kb in assay [14] is 0.0398 nM; on Mu-type opioid receptor [15], 3.24 nM; in assay [16], 15.5 nM.
In the case of `CC(=O)N1Cc2cc(O)ccc2C[C@@H]1C(=O)N[C@H](CN1CC[C@@](C)(c2cccc(O)c2)[C@@H](C)C1)C(C)C`, the figures for the Ki (on Mu-type opioid receptor [1]; in [3]; in assay [5]) were 764 nM, above 4900 nM and 146 nM, respectively. Further, the Ke was 19.6 nM in assay [2] and 17.4 nM in [4]. Moreover, the Delta/kappa in assay [13] is > 34 and 15.
`Oc1ccc2c3c1O[C@H]1c4[nH]c5c(c4C[C@@]4(O)[C@@H](C2)N(CC2CC2)CC[C@]314)C[C@@]1(O)[C@H]2Cc3ccc(O)c4c3[C@@]1(CCN2CC1CC1)[C@H]5O4` displayed a Ke in [11] of 4.4 nM.
Consider `CC(C)[C@@H](CN1CC[C@@](C)(c2cccc(O)c2)[C@@H](C)C1)NC(=O)[C@@H](N)Cc1ccc(O)cc1` (stereo in doubt; form 2) [listing 1 of 2 here], for which the Ke in assay [2] is 30 nM; in assay [4] it was 16.5 nM.
On to `CC(C)[C@@H](CN1CC[C@@](C)(c2cccc(O)c2)[C@@H](C)C1)NC(=O)[C@@H](N)Cc1ccc(O)cc1` (stereo in doubt; form 2) [listing 2 of 2 here], for which the Ki was 633 nM on Mu-type opioid receptor [1], above 5050 nM in [3] and 16 nM in assay [5].
`CC(C)[C@@H](CN1CC[C@@](C)(c2cccc(O)c2)[C@@H](C)C1)NC(=O)[C@H]1Cc2ccc(O)cc2CN1C`: the Ki at Mu-type opioid receptor [1] came to 37 nM; in assay [3], 616 nM; in assay [6], 1.01 nM; in assay [8], 118 nM; at Mu-type opioid receptor [9] it was 8.86 nM; in [5], 0.053 nM. In addition, the Ke in assay [2] is 0.37 nM; at Mu-type opioid receptor [7], 8.92 nM; in assay [11] it was 120 nM; in assay [4] it was 12.7 nM; in [10], 0.1 nM.
Take `CC(C)[C@@H](CN1CC[C@@](C)(c2cccc(O)c2)[C@@H](C)C1)NC(=O)[C@@H](N)Cc1ccc(O)cc1` (stereo in doubt; form 1) [listing 2 of 2 here]: the Ke in [2] amounted to 44.6 nM; in [4], 12 nM.
For the compound `CC(C)[C@@H](CN1CC[C@@](C)(c2cccc(O)c2)[C@@H](C)C1)NC(=O)[C@@H]1Cc2ccc(O)cc2CN1`, the Ki was 596 nM at Mu-type opioid receptor [1], above 4900 nM in assay [3] and 9.8 nM in assay [5]. Further, the Ke in assay [2] worked out at 4.2 nM; in assay [4], 11 nM.
For the compound `CC(C)[C@@H](CN1CC[C@@](C)(c2cccc(O)c2)[C@@H](C)C1)NC[C@H]1Cc2ccc(O)cc2CN1`, the Ke in assay [2] was found to be 0.2 nM; in assay [11], 427 nM; in [4], 12.8 nM; in [10], 0.14 nM; on Mu-type opioid receptor [17], 14.3 nM. Moreover, the Ki is above 4900 nM in assay [3]; 1.82 nM in [6]; 83.6 nM in assay [8]; 3.8 nM on Mu-type opioid receptor [9]; 0.63 nM in [5].
In the case of `CC(C)[C@@H](CN1CC[C@@](C)(c2cccc(O)c2)[C@@H](C)C1)NC(=O)[C@H]1Cc2ccc(O)cc2CN1` [JDTIC], the Ki on Mu-type opioid receptor [1] came out at 3.73 nM; in assay [3] it was 301 nM. Besides, the Ke in [2] turned out to be 0.02 nM; at Mu-type opioid receptor [7], 3.41 nM; in assay [11] it was 79.3 nM; in [4], 2.16 nM; in assay [10], 0.01 nM.

By Ki is commonly meant the dissociation constant of the complex between target and ligand, obtained from inhibition or displacement. Higher therefore signals a looser hold on the target.
